Assay results published in ChEMBL document CHEMBL1134075, “Synthesis and hydrolytic stability studies of albendazole carrier prodrugs” (Bioorg Med Chem Lett, 2001).

Tests used:
[1] = Partition coefficient (logP); format: physicochemical; settings: octanol/water
Method in brief: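 Determined by RP-HPLC. log K = log[(tr − t0)/t0], with t0 the elution time of methanol. log K0 at 0% methanol was obtained by linear regression of log K versus percent methanol, using standards.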

[2] = Half life of the at pH 7.4; format: ADME
Method in brief: (§1)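 Buffer hydrolysis at 37 °C in HCl, acetate, phosphate or borate buffers. Methanolic stock was added to preheated buffer in screw-capped tubes, giving about 4×10^-4 M final (1% methanol). Samples were taken at intervals and chromatographed immediately by HPLC. First-order k_obs came from the slope of log % formed albendazole versus time, and t1/2 = 0.693/k_obs.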

[3] = First order rate constant, k was determined at pH 5.0; format: ADME; method in brief: as §1
[4] = First order rate constant, k was determined at pH 7.4; format: ADME; method in brief: as §1
[5] = Half life of the in pig liver Esterase; format: ADME, Sus scrofa
Method in brief: (§2)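 Pig liver esterase used in place of plasma, at 37 °C with initial 4×10^-4 M (1% methanol). Samples were C18-extracted over time and albendazole formation was tracked by HPLC. k_obs was taken from the slope of log % formed albendazole versus time, and t1/2 = 0.693/k_obs. Mean ± SD.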

[6] = Half life of the at pH 5.0; format: ADME; method in brief: as §1
[7] = First order rate constant, k was determined in pig liver Esterase; format: ADME, tissue-based, Sus scrofa; method in brief: as §2
[8] = First order rate constant, k was determined in human plasma; format: ADME, cell-free
Method in brief: (§3)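 Incubation at 37 °C in 80% human plasma, initial 4×10^-4 M (1% methanol). Plasma samples withdrawn at various times were extracted on a C18 cartridge, and appearance of albendazole was followed by HPLC. First-order k_obs came from the slope of log % formed albendazole versus time, and t1/2 = 0.693/k_obs. Mean ± SD.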

[9] = Half life of the in human plasma; format: ADME, cell-free; method in brief: as §3
[10] = First order rate constant, k was determined at pH 5; format: ADME; method in brief: as §1
[11] = First order rate constant, k was determined at pH 8; format: ADME; method in brief: as §1
[12] = First order rate constant, k was determined at pH 9; format: ADME; method in brief: as §1
[13] = First order rate constant, k was determined at pH 6; format: ADME; method in brief: as §1
[14] = First order rate constant, k was determined at pH 4; format: ADME; method in brief: as §1
[15] = First order rate constant, k was determined at pH 2; format: ADME; method in brief: as §1
[16] = First order rate constant, k was determined at pH 3; format: ADME; method in brief: as §1
[17] = First order rate constant, k was determined at pH 1; format: ADME; method in brief: as §1

logP [1] | half-life [2] [min] | k [3] | half-life [5] [min] | half-life [6] [min] | k [7] | k [8] | half-life [9] [min] | Compound | also measured
3.17 | – | – | – | – | – | – | – | CCCSc1ccc2c(c1)nc(NC(=O)OC)n2C(=O)CC | –
2.82 | – | – | – | – | – | – | – | CCCSc1ccc2c(c1)nc(NC(=O)OC)n2C(C)=O | –
3.19 | 120 | 4.21 10e-3 min-1 | 6.99 | 165 | 99.14 10e-3 min-1 | 96.33 10e-3 min-1 | 7.19 | CCCSc1ccc2nc(NC(=O)OC)n(C(=O)OCC)c2c1 | k [4]: 5.78 10e-3 min-1
3.92 | 121 | 2.19 10e-3 min-1 | 6.92 | 316 | 100.14 10e-3 min-1 | 83.29 10e-3 min-1 | 8.32 | CCCSc1ccc2c(c1)nc(NC(=O)OC)n2C(=O)OCC | k [4]: 5.73 10e-3 min-1
2.91 | 123 | 3.01 10e-3 min-1 | 45.3 | 230 | 15.29 10e-3 min-1 | 12.43 10e-3 min-1 | 55.8 | CCCSc1ccc2c(c1)nc(NC(=O)OC)n2COC(=O)c1ccc(N)cc1.Cl | k [10]: 0.003 min⁻¹; k [11]: 1.8066 min⁻¹; k [12]: 8 min⁻¹; k [13]: 0.0036 min⁻¹; k [14]: 0.0087 min⁻¹; k [15]: 0.2826 min⁻¹; k [16]: 0.0323 min⁻¹; k [17]: 0.3203 min⁻¹
3.92 | – | – | – | – | – | – | – | CCCSc1ccc2c(c1)nc(NC(=O)OC)n2C(=O)CCC | –

Compound | logP [1] | half-life [2] [min] | k [3] | half-life [5] [min] | half-life [6] [min] | k [7] | k [8] | half-life [9] [min] | also measured
CCCSc1ccc2nc(NC(=O)OC)[nH]c2c1 [ALBENDAZOLE] | 3.07 | – | – | – | – | – | – | – | –
